Reference: ChEMBL document CHEMBL4765405, “Design, synthesis and biological activities of novel pleuromutilin derivatives with a substituted triazole moiety as potent antibacterial agents” (Eur J Med Chem, 2020)
≈ marks a conversion by molar mass, not a printed value.

Tests used:
Format in all cases: functional
Staphylococcus aureus [1] = test: Bactericidal activity against methicillin-resistant Staphylococcus aureus ATCC 43300 preincubated 16 to 20 hrs followed by subculturing and measured after over night
Outline: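 MBC determined by the CLSI broth microdilution method against MRSA ATCC 43300, with ATCC 43300 also serving as the QC strain. Pleuromutilin and tiamulin were reference drugs.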

Staphylococcus aureus [2] = test: Antibacterial activity against Staphylococcus aureus 144 after 24 hrs by CLSI based broth micro dilution method
Outline: (§1)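 Broth microdilution run per CLSI. MRSA ATCC 43300 served as the QC strain, with the CLSI QC range as reference. S. aureus AD3 and 144 are clinical isolates from Guangdong Province. Pleuromutilin and tiamulin were run as reference drugs.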

Staphylococcus aureus [3] = test: Antibacterial activity against Staphylococcus aureus ATCC 29213 after 24 hrs by CLSI based broth micro dilution method; outline: as §1
Staphylococcus aureus [4] = test: Bactericidal activity against Staphylococcus aureus 144 preincubated 16 to 20 hrs followed by subculturing and measured after over night
Outline: (§2)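 MBC by CLSI broth microdilution on the same strain panel: S. aureus ATCC 43300, ATCC 29213, clinical isolates AD3 and 144, E. coli ATCC 25922; ATCC 43300 served as QC strain.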

[5] = Ratio of MBC for bactericidal activity against methicillin-resistant Staphylococcus aureus ATCC 43300 to MIC for antibacterial activity against methicillin-resistant Staphylococcus aureus ATCC 4330
Staphylococcus aureus [6] = test: Bactericidal activity against Staphylococcus aureus ATCC 29213 preincubated 16 to 20 hrs followed by subculturing and measured after over night; outline: as §2
Escherichia coli [7] = test: Antibacterial activity against Escherichia coli ATCC 25922 after 24 hrs by CLSI based broth micro dilution method
Outline: (§3)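 CLSI broth microdilution MIC against S. aureus ATCC 43300 (MRSA), ATCC 29213, clinical isolates AD3 and 144 (Guangdong Province), and E. coli ATCC 25922; ATCC 43300 served as QC strain, with the CLSI quality control range as reference.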

Staphylococcus aureus [8] = test: Antibacterial activity against Staphylococcus aureus AD3 after 24 hrs by CLSI based broth micro dilution method; outline: as §3
Staphylococcus aureus [9] = test: Bactericidal activity against Staphylococcus aureus AD3 preincubated 16 to 20 hrs followed by subculturing and measured after over night; outline: as §2
Escherichia coli [10] = test: Bactericidal activity against Escherichia coli ATCC 25922 preincubated 16 to 20 hrs followed by subculturing and measured after over night; outline: as §2
Staphylococcus aureus [11] = test: Antibacterial activity against methicillin-resistant Staphylococcus aureus ATCC 43300 after 24 hrs by CLSI based broth micro dilution method; outline: as §1

| Structure (SMILES) | MBC (Staphylococcus aureus [1]) [µg/mL] | MIC (Staphylococcus aureus [2]) [µg/mL] | MIC (Staphylococcus aureus [3]) [µg/mL] | MBC (Staphylococcus aureus [4]) [µg/mL] | Ratio [5] | MBC (Staphylococcus aureus [6]) [µg/mL] | MIC (Escherichia coli [7]) [µg/mL] | MIC (Staphylococcus aureus [8]) [µg/mL] | MBC (Staphylococcus aureus [9]) [µg/mL] | MBC (Escherichia coli [10]) [µg/mL] | MIC (Staphylococcus aureus [11]) [µg/mL] |
| --- | --- | --- | --- | --- | --- | --- | --- | --- | --- | --- | --- |
| C=C[C@]1(C)C[C@@H](OC(=O)CSc2ccccc2NC(=O)Cn2cc(CN3CCN(c4ccccc4OC)CC3)nn2)[C@]2(C)[C@H](C)CC[C@]3(CCC(=O)[C@H]32)[C@@H](C)[C@@H]1O | 1 (≈ 1.25 µM) | 1 (≈ 1.25 µM) | 1 (≈ 1.25 µM) | 4 (≈ 5.01 µM) | 1 | 2 (≈ 2.5 µM) | > 32 | 1 (≈ 1.25 µM) | 2 (≈ 2.5 µM) | > 32 | 0.5 (≈ 0.626 µM) |
| C=C[C@]1(C)C[C@@H](OC(=O)CSc2ccccc2NC(=O)Cn2cc(CN3CCN(c4cccc(O)c4)CC3)nn2)[C@]2(C)[C@H](C)CC[C@]3(CCC(=O)[C@H]32)[C@@H](C)[C@@H]1O | 0.5 (≈ 0.637 µM) | 0.5 (≈ 0.637 µM) | 0.25 (≈ 0.318 µM) | 1 (≈ 1.27 µM) | 1 | 0.5 (≈ 0.637 µM) | > 32 | 0.25 (≈ 0.318 µM) | 0.5 (≈ 0.637 µM) | > 32 | 0.25 (≈ 0.318 µM) |
| C=C[C@]1(C)C[C@@H](OC(=O)CSc2ccccc2NC(=O)Cn2cc(CN3CCN(c4cccc(C)c4)CC3)nn2)[C@]2(C)[C@H](C)CC[C@]3(CCC(=O)[C@H]32)[C@@H](C)[C@@H]1O | 1 (≈ 1.28 µM) | 1 (≈ 1.28 µM) | 1 (≈ 1.28 µM) | 8 (≈ 10.2 µM) | 1 | 2 (≈ 2.55 µM) | > 32 | 2 (≈ 2.55 µM) | 4 (≈ 5.11 µM) | > 32 | 1 (≈ 1.28 µM) |
| C=C[C@]1(C)C[C@@H](OC(=O)CSc2ccccc2NC(=O)Cn2cc(CN3CCC(O)CC3)nn2)[C@]2(C)[C@H](C)CC[C@]3(CCC(=O)[C@H]32)[C@@H](C)[C@@H]1O | 2 (≈ 2.83 µM) | 1 (≈ 1.41 µM) | 1 (≈ 1.41 µM) | 2 (≈ 2.83 µM) | 1 | 1 (≈ 1.41 µM) | > 32 | 1 (≈ 1.41 µM) | 1 (≈ 1.41 µM) | > 32 | 1 (≈ 1.41 µM) |
| C=C[C@]1(C)C[C@@H](OC(=O)CSc2ccccc2NC(=O)Cn2cc(CN3CCN(c4ccc(O)cc4)CC3)nn2)[C@]2(C)[C@H](C)CC[C@]3(CCC(=O)[C@H]32)[C@@H](C)[C@@H]1O | 4 (≈ 5.1 µM) | 2 (≈ 2.55 µM) | 2 (≈ 2.55 µM) | 8 (≈ 10.2 µM) | 1 | 4 (≈ 5.1 µM) | > 32 | 2 (≈ 2.55 µM) | 4 (≈ 5.1 µM) | > 32 | 2 (≈ 2.55 µM) |
| C=C[C@]1(C)C[C@@H](OC(=O)CSc2ccccc2NC(=O)Cn2cc(CN3CCN(c4ccccc4F)CC3)nn2)[C@]2(C)[C@H](C)CC[C@]3(CCC(=O)[C@H]32)[C@@H](C)[C@@H]1O | 2 (≈ 2.54 µM) | 1 (≈ 1.27 µM) | 0.5 (≈ 0.635 µM) | 1 (≈ 1.27 µM) | 1 | 1 (≈ 1.27 µM) | > 32 | 0.5 (≈ 0.635 µM) | 1 (≈ 1.27 µM) | > 32 | 1 (≈ 1.27 µM) |
| C=C[C@]1(C)C[C@@H](OC(=O)CSc2ccccc2NC(=O)Cn2cc(CN3CCN(c4ccccc4Cl)CC3)nn2)[C@]2(C)[C@H](C)CC[C@]3(CCC(=O)[C@H]32)[C@@H](C)[C@@H]1O | 2 (≈ 2.49 µM) | 2 (≈ 2.49 µM) | 1 (≈ 1.24 µM) | 4 (≈ 4.98 µM) | 1 | 2 (≈ 2.49 µM) | > 32 | 2 (≈ 2.49 µM) | 2 (≈ 2.49 µM) | > 32 | 1 (≈ 1.24 µM) |
| C=C[C@]1(C)C[C@@H](OC(=O)CSc2ccccc2NC(=O)Cn2cc(CN3CCOCC3)nn2)[C@]2(C)[C@H](C)CC[C@]3(CCC(=O)[C@H]32)[C@@H](C)[C@@H]1O | 1 (≈ 1.44 µM) | 1 (≈ 1.44 µM) | 0.5 (≈ 0.721 µM) | 1 (≈ 1.44 µM) | 1 | 0.5 (≈ 0.721 µM) | > 32 | 1 (≈ 1.44 µM) | 2 (≈ 2.88 µM) | > 32 | 0.5 (≈ 0.721 µM) |
| C=C[C@]1(C)C[C@@H](OC(=O)CSc2ccccc2NC(=O)Cn2cc(CN3CCN(c4cccc(F)c4)CC3)nn2)[C@]2(C)[C@H](C)CC[C@]3(CCC(=O)[C@H]32)[C@@H](C)[C@@H]1O | 2 (≈ 2.54 µM) | 1 (≈ 1.27 µM) | 0.5 (≈ 0.635 µM) | 2 (≈ 2.54 µM) | 1 | 0.5 (≈ 0.635 µM) | > 32 | 0.5 (≈ 0.635 µM) | 1 (≈ 1.27 µM) | > 32 | 1 (≈ 1.27 µM) |
| C=C[C@]1(C)C[C@@H](OC(=O)CO)[C@]2(C)[C@H](C)CC[C@]3(CCC(=O)[C@H]32)[C@@H](C)[C@@H]1O [PLEUROMULIN] | 4 (≈ 10.6 µM) | 2 (≈ 5.28 µM) | 1 (≈ 2.64 µM) | 4 (≈ 10.6 µM) | – | 2 (≈ 5.28 µM) | – | 2 (≈ 5.28 µM) | 4 (≈ 10.6 µM) | – | 2 (≈ 5.28 µM) |
